One may read the MIC as the lowest concentration that inhibits growth of the organism.

Values after ≈ are worked out from the molar mass of the structure shown. Active and inactive are the calls of the source. The calls are words filed in the database; no cut-off is given here.

For 39 molecules, MIC results are on record in ChEMBL document CHEMBL2021893, “Synthesis, structure-activity relationship and in vitro anti-mycobacterial evaluation of 13-n-octylberberine derivatives” (2012).

The test system of this assay is Mycobacterium tuberculosis. The assay can be described thus: Antimycobacterial activity against drug-susceptible Mycobacterium tuberculosis H37Rv measured 24 hrs post dose by microplate alamar blue assay. It counts as functional. The essentials:
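Two-fold serial drug dilutions in 7H9 medium in 48-well plates, with H37Rv suspension added to give 4 × 10^-4 mg/mL bacteria per well. Plates were incubated at 37 °C, and alamar blue was added at an optimal time. The read was visual at 24 h after reagent addition. MIC was taken as the lowest concentration preventing the colour change.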
For orientation: Resazurin is reduced to fluorescent resorufin, in cell work by metabolically active cells.
With `CCCCCCc1c2[n+](cc3c(OC)c(OC)ccc13)CCc1cc3c(cc1-2)OCO3`, the MIC result was “inactive”.
In the case of `CCCCCCCCc1c2[n+](cc3c(OCc4ccccc4)c(OC)ccc13)CCc1cc(OCc3ccccc3)c(O)cc1-2.[Cl-]`, the MIC turned out to be 0.5 µg/mL.
The molecule `CCCCCCCCc1c2[n+](cc3c(OC)c(OC)ccc13)CCc1cc(OCC)c(OCC)cc1-2.[Cl-]` had a minimum inhibitory concentration (MIC) of 0.5 µg/mL.
As to `COc1ccc2c(C)c3[n+](cc2c1OC)CCc1cc2c(cc1-3)OCO2`, the MIC result was “inactive”.
`CCCCCCCCc1c2[n+](cc3c(OCC)c(OC)ccc13)CCc1cc3c(cc1-2)OCO3.[Cl-]` yielded an MIC of 4 µg/mL.
In the case of `CCCCCc1c2[n+](cc3c(OC)c(OC)ccc13)CCc1cc3c(cc1-2)OCO3`, the MIC entry is “inactive”.
Next, `CCCCCCCCc1c2[n+](cc3c(OCC)c(OC)ccc13)CCc1cc(OCC)c(O)cc1-2.[Cl-]`: 4 µg/mL; `CCCCCCCCc1c2[n+](cc3c(OCCC)c(OC)ccc13)CCc1cc(OCCC)c(O)cc1-2.[Cl-]`: 4 µg/mL; `CCCCCCCCc1c2[n+](cc3c(O)c(OC)ccc13)CCc1cc(O)c(O)cc1-2.[Cl-]`: 32 µg/mL.
Consider `CCCCCCCc1c2[n+](cc3c(OC)c(OC)ccc13)CCc1cc3c(cc1-2)OCO3`, for which the MIC result was “inactive”.
For `CCCCCCCCc1c2[n+](cc3c(OC)c(OC)ccc13)CCc1cc(OCC)c(O)cc1-2.[Cl-]` the value was 2 µg/mL; for `CCCc1c2[n+](cc3c(OC)c(OC)ccc13)CCc1cc3c(cc1-2)OCO3`, “inactive”; for `CCCCCCCCc1c2[n+](cc3c(OC)c(OC)ccc13)CCc1cc(OCCCC)c(O)cc1-2.[Cl-]`, 8 µg/mL.
In turn, `CCCCCCCCc1c2[n+](cc3c(OC)c(OC)ccc13)CCc1cc3c(cc1-2)OCO3.[Cl-]` had an MIC of 2 µg/mL.
As for `CCCCCCCCc1c2[n+](cc3c(OC)c(OC)ccc13)CCc1cc(O)c(O)cc1-2.[Cl-]`, the MIC was determined as 16 µg/mL.
As to `CCCCCCCCc1c2[n+](cc3c(OC)c(OC)ccc13)CCc1cc(OC)c(O)cc1-2.[Cl-]`, it took 2 µg/mL to inhibit growth (MIC).
As to `CCCCCCCCc1c2[n+](cc3c(OC)c(OC)ccc13)CCc1cc(OCCC)c(O)cc1-2.[Cl-]`, it took 4 µg/mL to inhibit growth (MIC).
`CCCCCCCCc1c2[n+](cc3c(OC(=O)c4ccc(OC)cc4)c(OC)ccc13)CCc1cc3c(cc1-2)OCO3.[Cl-]` showed an MIC of 4 µg/mL.
For `NNC(=O)c1ccncc1` [ISONIAZID], it took 0.0625 µg/mL (≈ 0.456 µM) to inhibit growth (MIC).
In the case of `CCc1c2[n+](cc3c(OC)c(OC)ccc13)CCc1cc3c(cc1-2)OCO3`, the MIC entry is “inactive”.
On to `CCCCCCCCc1c2[n+](cc3c(OS(=O)(=O)c4ccc(C(F)(F)F)cc4)c(OC)ccc13)CCc1cc3c(cc1-2)OCO3.[Cl-]`, for which the MIC was 16 µg/mL.
For `CCCCCCCCc1c2[n+](cc3c(OC)c(OC)ccc13)CCc1cc(OCc3ccccc3)c(O)cc1-2.[Cl-]`, the minimal inhibitory concentration (MIC) stood at 2 µg/mL.
Next, `CO[C@H]1/C=C/O[C@@]2(C)Oc3c(C)c(O)c4c(O)c(c(/C=N/N5CCN(C)CC5)c(O)c4c3C2=O)NC(=O)/C(C)=C\C=C\[C@H](C)[C@H](O)[C@@H](C)[C@@H](O)[C@@H](C)[C@H](OC(C)=O)[C@@H]1C` [RIFAMPIN]: 0.0625 µg/mL (≈ 0.0759 µM).
With `CCCCCCCCc1c2[n+](cc3c(OC)c(OC)ccc13)CCc1cc(OCc3ccccc3)c(OCc3ccccc3)cc1-2.[Cl-]`, the minimal inhibitory concentration (MIC) was 8 µg/mL.
Next, `CCCCCCCCc1c2[n+](cc3c(OC(=O)c4ccc(C)cc4)c(OC)ccc13)CCc1cc3c(cc1-2)OCO3.[Cl-]`: 4 µg/mL; `CCCCc1c2[n+](cc3c(OC)c(OC)ccc13)CCc1cc3c(cc1-2)OCO3`: “inactive”.
For `CCCCCCCCc1c2[n+](cc3c(OC)c(OC)ccc13)CCc1cc(OCCCC)c(OCCCC)cc1-2.[Cl-]` the value was 2 µg/mL.
In turn, `CCCCCCCCc1c2[n+](cc3c(OS(=O)(=O)c4ccc(C#N)cc4)c(OC)ccc13)CCc1cc3c(cc1-2)OCO3.[Cl-]` came in with an MIC of 8 µg/mL.
Take `CCCCCCCCc1c2[n+](cc3c(OC)c(OC)ccc13)CCc1cc(OCCC)c(OCCC)cc1-2.[Cl-]`: the MIC was 2 µg/mL.
Take `CCCCCCCCc1c2[n+](cc3c(OC)c(OC)ccc13)CCc1cc3c(cc1-2)OCCO3.[Cl-]`: the MIC came out at 2 µg/mL.
In the case of `CCCCCCCCc1c2[n+](cc3c(OCCCC)c(OC)ccc13)CCc1cc3c(cc1-2)OCO3.[Cl-]`, the MIC stood at 8 µg/mL.
For `CCCCCCCCc1c2[n+](cc3c(OCc4ccccc4)c(OC)ccc13)CCc1cc(OCc3ccccc3)c(OCc3ccccc3)cc1-2.[Cl-]` the value was 8 µg/mL; for `CCCCCCCCc1c2[n+](cc3c(O)c(OC)ccc13)CCc1cc3c(cc1-2)OCO3.[Cl-]`, 4 µg/mL.
Regarding `CCCCCCCCc1c2[n+](cc3c(OCCC)c(OC)ccc13)CCc1cc3c(cc1-2)OCO3.[Cl-]`, the MIC stood at 2 µg/mL.
Molecule `CCCCCCCCc1c2[n+](cc3c(OCC)c(OC)ccc13)CCc1cc(OCC)c(OCC)cc1-2.[Cl-]` yielded an MIC of 0.125 µg/mL.
Next, `CCCCCCCCc1c2[n+](cc3c(OCCCC)c(OC)ccc13)CCc1cc(OCCCC)c(O)cc1-2.[Cl-]`: 8 µg/mL; `CCCCCCCCc1c2[n+](cc3c(OC)c(OC)ccc13)CCc1cc(OC)c(OC)cc1-2.[Cl-]`: 2 µg/mL.
In turn, `CCCCCCCCc1c2[n+](cc3c(OCc4ccccc4)c(OC)ccc13)CCc1cc3c(cc1-2)OCO3.[Cl-]` registered an MIC of 4 µg/mL.
Next, `COc1ccc2cc3[n+](cc2c1OC)CCc1cc2c(cc1-3)OCO2`: “inactive”.
